# Assay results as given in PMC3553303 (Biochemical pharmacology, 2012).
# Assays:
# FPR2 [1] = target: T1, FPR2 (Homo sapiens, UniProt P25090); assay: PathHunter β-arrestin recruitment, FPR2-CHO-K1 cells; type: cell-based; settings: read-out: β-arrestin recruitment EC50
# T1 sequence (P25090 1-351): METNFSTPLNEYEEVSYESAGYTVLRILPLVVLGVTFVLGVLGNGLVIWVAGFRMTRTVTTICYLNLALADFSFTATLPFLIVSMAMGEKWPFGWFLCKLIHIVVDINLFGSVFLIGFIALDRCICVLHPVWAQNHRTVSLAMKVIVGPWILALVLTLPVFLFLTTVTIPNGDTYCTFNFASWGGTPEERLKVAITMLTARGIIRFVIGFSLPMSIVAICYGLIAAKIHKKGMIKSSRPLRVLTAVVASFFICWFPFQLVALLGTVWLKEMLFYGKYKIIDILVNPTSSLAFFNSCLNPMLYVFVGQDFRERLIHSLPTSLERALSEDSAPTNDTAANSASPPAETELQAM
# Method in brief: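 The assay used the PathHunter enzyme-fragment complementation format in FPR2-transfected CHO-K1 cells. Thawed cells were plated at 5000/well in the kit medium and held 48 h at 37 °C with 5% CO2. Test compound was serially diluted at constant DMSO and added for 90 min at 37 °C, then detection reagent for 60 min at room temperature. Chemiluminescence was read.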
# human neutrophils = assay: Neutrophil chemotaxis assay; type: cell-based; settings: read-out: Neutrophils Chemotaxis EC50, N.A. = non-active
# FPR2 [2] = target: T1, FPR2; assay: Ca2+ mobilization in FPR2-HL-60 cells; type: cell-based; settings: percentage of the response induced by 5 nM WKYMVM
# bombesin receptor (BB2) = bombesin receptor (BB2) (Homo sapiens, UniProt P30550); type: binding; settings: read-out: Ki, displacement of [125I][Tyr4]bombesin; PC3 cells
# Chain of bombesin receptor (BB2) (P30550 whole entry): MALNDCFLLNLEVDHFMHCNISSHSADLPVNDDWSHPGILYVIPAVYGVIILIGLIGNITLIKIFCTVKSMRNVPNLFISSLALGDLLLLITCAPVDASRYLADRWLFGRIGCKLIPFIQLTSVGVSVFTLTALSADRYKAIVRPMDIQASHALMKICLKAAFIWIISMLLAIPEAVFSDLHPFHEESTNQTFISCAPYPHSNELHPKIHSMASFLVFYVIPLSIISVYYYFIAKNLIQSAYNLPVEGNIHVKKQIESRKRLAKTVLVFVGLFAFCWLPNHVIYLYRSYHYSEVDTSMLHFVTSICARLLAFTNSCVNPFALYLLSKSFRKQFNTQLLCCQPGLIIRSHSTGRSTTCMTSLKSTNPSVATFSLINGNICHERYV
# FPR1 [3] = target: T2, FPR1 (Homo sapiens, UniProt P21462); assay: Ca2+ mobilization in FPR1-HL-60 cells; type: cell-based; settings: percentage of the response induced by 5 nM fMLF
# T2 sequence (P21462 1-350): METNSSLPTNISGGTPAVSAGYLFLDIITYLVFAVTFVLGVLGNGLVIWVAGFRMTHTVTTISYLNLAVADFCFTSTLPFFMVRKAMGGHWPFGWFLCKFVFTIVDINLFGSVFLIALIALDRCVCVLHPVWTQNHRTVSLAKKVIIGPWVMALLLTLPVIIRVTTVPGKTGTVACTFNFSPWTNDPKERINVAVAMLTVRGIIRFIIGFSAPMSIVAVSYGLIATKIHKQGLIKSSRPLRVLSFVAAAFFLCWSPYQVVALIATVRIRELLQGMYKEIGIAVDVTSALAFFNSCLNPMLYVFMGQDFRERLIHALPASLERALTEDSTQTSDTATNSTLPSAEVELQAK
# FPR1 [4] = target: T2, FPR1; assay: PathHunter β-arrestin recruitment, FPR1-CHO-K1 cells; type: cell-based; settings: read-out: β-arrestin recruitment EC50
SMILES,EC50 (FPR2 [1]),EC50 (human neutrophils),Ca2+ Mobilization in HL-60 cells FPR2 Efficacy (FPR2 [2]),Ki (bombesin receptor (BB2)),Ca2+ Mobilization in HL-60 cells FPR1 Efficacy (FPR1 [3]),EC50 (FPR1 [4])
C[C@@](Cc1c[nH]c2ccccc12)(NC(=O)Nc1ccc([N+](=O)[O-])cc1)C(=O)NCC1(c2ccccn2)CCCCC1 [PD168368],11.1 ± 2.8 µM,0.7 ± 0.15 µM,75%,,,
COc1ccc(C2(CNC(=O)[C@](C)(Cc3c[nH]c4ccccc34)NC(=O)Nc3ccc([N+](=O)[O-])cc3)CCCCC2)nc1 [PD176252],8.8 ± 2 µM,0.81 ± 0.22 µM,90%,0.066 µM,100%,3.8 ± 1.1 µM
